Format in all cases: functional, cell-based
The subject of one test is SW480. The experiment in a line: Cytotoxicity against human SW480 cells after 48 hrs by MTT assay. To be noted: SW480, 48 h. In a few lines:
(§1)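 MTT viability read-out on a human tumour panel: HL-60 leukaemia, SMMC-7721 hepatoma, A-549 lung, MCF-7 breast and SW480 colon carcinoma. Camptothecin and cisplatin were run alongside as positive controls. Potency is reported as the half-maximal inhibitory concentration (IC50) in μmol L-1.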
For orientation: Tetrazolium assays rely on reduction of a dye to a coloured formazan, in cell work by metabolically active cells.

Another test concerns A549. The experiment in a line: Cytotoxicity against human A549 cells after 48 hrs by MTT assay. To be noted: A549, 48 h. In a few lines: as §1
A further test deals with SMMC-7721. The experiment in a line: Cytotoxicity against human SMMC7721 cells after 48 hrs by MTT assay. To be noted: SMMC-7721, 48 h. A digest of the protocol: as §1
The test system of a further test is HL-60. Kind of test: Cytotoxicity against human HL60 cells after 48 hrs by MTT assay. To be noted: HL-60, 48 h. A digest of the protocol:
as §1

For another test, the system named is MCF7. The experiment in a line: Cytotoxicity against human MCF7 cells after 48 hrs by MTT assay. To be noted: MCF7, 48 h. In a few lines: as §1

On to `CC[C@@]1(OC(=O)CCCCCNC(=O)CCCC[C@@H]2SC[C@@H]3NC(=O)N[C@@H]32)C(=O)OCc2c1cc1n(c2=O)Cc2cc3ccccc3nc2-1`, for which the IC50 was > 40 µM with SW480; 19.9 µM with A549; 15.3 µM in the test on SMMC-7721; 6.57 µM in the test with HL-60; 21.5 µM with MCF7.
On to `CC[C@@]1(OC(=O)CCCC[C@@H]2SC[C@@H]3NC(=O)N[C@@H]32)C(=O)OCc2c1cc1n(c2=O)Cc2cc3ccccc3nc2-1`, for which the 50% inhibitory concentration (IC50) was 12.5 µM in the test on SW480; 3.47 µM in the test with A549; 7.69 µM in the test with SMMC-7721; 2.3 µM in the test with HL-60; 18.2 µM in the test on MCF7.
The matching figures for `CCc1c2c(nc3ccccc13)-c1cc3c(c(=O)n1C2)COC(=O)[C@@]3(CC)OC(=O)CCCC[C@@H]1SC[C@@H]2NC(=O)N[C@@H]21`: 8.73 µM, 1.14 µM, 3.28 µM, 1.81 µM and 4.26 µM.
The matching figures for `CC[C@@]1(OCc2cn(CCOCCOCCOCCOCCOCCNC(=O)CCCC[C@@H]3SC[C@@H]4NC(=O)N[C@@H]43)nn2)C(=O)OCc2c1cc1n(c2=O)Cc2cc3ccccc3nc2-1`: > 40 µM, > 40 µM, > 40 µM, > 40 µM and > 40 µM.
Turning to `CC[C@@]1(O)C(=O)OCc2c1cc1n(c2=O)Cc2cc3cc(OC(=O)CCCC[C@@H]4SC[C@@H]5NC(=O)N[C@@H]54)ccc3nc2-1`, the half-inhibitory concentration (IC50) with SW480 turned out to be 0.55 µM; with A549, 1.23 µM; in the test on SMMC-7721, 3.32 µM; with HL-60, 3.19 µM; in the test on MCF7, 2.3 µM.
Regarding `CCc1c2c(nc3ccc(OC(=O)CCCC[C@@H]4SC[C@@H]5NC(=O)N[C@@H]54)cc13)-c1cc3c(c(=O)n1C2)COC(=O)[C@]3(O)CC`, the IC50 came out at 0.13 µM with SW480; 0.52 µM in the test with A549; 1.55 µM with SMMC-7721; 3.31 µM in the test with HL-60; 0.8 µM in the test on MCF7.
The matching figures for `CC[C@@]1(O)C(=O)OCc2c1cc1n(c2=O)Cc2cc3cc(OC(=O)CCCCCNC(=O)CCCC[C@@H]4SC[C@@H]5NC(=O)N[C@@H]54)ccc3nc2-1`: 0.45 µM, 0.75 µM, 1.85 µM, 1.14 µM and 0.34 µM.
The matching figures for `CCc1c2c(nc3ccccc13)-c1cc3c(c(=O)n1C2)COC(=O)[C@@]3(CC)OC(=O)CCCCCNC(=O)CCCC[C@@H]1SC[C@@H]2NC(=O)N[C@@H]21`: 16.2 µM, 3.08 µM, 12.2 µM, 0.84 µM and 1.94 µM.
Turning to `CCc1c2c(nc3ccc(OC(=O)CCCCCNC(=O)CCCC[C@@H]4SC[C@@H]5NC(=O)N[C@@H]54)cc13)-c1cc3c(c(=O)n1C2)COC(=O)[C@]3(O)CC`, the IC50 stood at 1.48 µM with SW480; 0.23 µM with A549; 1.14 µM in the test with SMMC-7721; 0.76 µM in the test with HL-60; 0.4 µM with MCF7.
Regarding `CC[C@@]1(OCc2cn(CCOCCOCCNC(=O)CCCC[C@@H]3SC[C@@H]4NC(=O)N[C@@H]43)nn2)C(=O)OCc2c1cc1n(c2=O)Cc2cc3ccccc3nc2-1`, the IC50 in the test with SW480 stood at 6.05 µM; in the test on A549 it was 3.63 µM; with SMMC-7721, 4.77 µM; in the test on HL-60, 0.72 µM; in the test with MCF7 it was 3.47 µM.
Turning to `CCc1c2c(nc3ccccc13)-c1cc3c(c(=O)n1C2)COC(=O)[C@@]3(CC)OCc1cn(CCOCCOCCOCCOCCOCCNC(=O)CCCC[C@@H]2SC[C@@H]3NC(=O)N[C@@H]32)nn1`, the IC50 is 0.57 µM in the test with SW480; 5.18 µM in the test with A549; 4.1 µM in the test on SMMC-7721; 4.77 µM in the test on HL-60; 9.21 µM in the test on MCF7.
Take `CCc1c2c(nc3ccccc13)-c1cc3c(c(=O)n1C2)COC(=O)[C@@]3(CC)OCc1cn(CCOCCOCCNC(=O)CCCC[C@@H]2SC[C@@H]3NC(=O)N[C@@H]32)nn1`: the half-inhibitory concentration (IC50) in the test with SW480, with A549, in the test on SMMC-7721, with HL-60 and in the test with MCF7 was > 40 µM throughout.
Take `CC[C@@]1(O)C(=O)OCc2c1cc1n(c2=O)Cc2cc3ccccc3nc2-1` [CAMPTOTHECIN]: the IC50 in the test on SW480 was 0.29 µM; in the test with SMMC-7721 it was 0.45 µM; in the test on HL-60, < 0.064 µM.

What is called IC50 is the concentration needed to halve the response being measured. A low value points to higher potency.
